For data set [1], the target named is T1, fatty acid amide hydrolase (FAAH) (Homo sapiens, UniProt O00519).
T1 sequence (O00519 1-579): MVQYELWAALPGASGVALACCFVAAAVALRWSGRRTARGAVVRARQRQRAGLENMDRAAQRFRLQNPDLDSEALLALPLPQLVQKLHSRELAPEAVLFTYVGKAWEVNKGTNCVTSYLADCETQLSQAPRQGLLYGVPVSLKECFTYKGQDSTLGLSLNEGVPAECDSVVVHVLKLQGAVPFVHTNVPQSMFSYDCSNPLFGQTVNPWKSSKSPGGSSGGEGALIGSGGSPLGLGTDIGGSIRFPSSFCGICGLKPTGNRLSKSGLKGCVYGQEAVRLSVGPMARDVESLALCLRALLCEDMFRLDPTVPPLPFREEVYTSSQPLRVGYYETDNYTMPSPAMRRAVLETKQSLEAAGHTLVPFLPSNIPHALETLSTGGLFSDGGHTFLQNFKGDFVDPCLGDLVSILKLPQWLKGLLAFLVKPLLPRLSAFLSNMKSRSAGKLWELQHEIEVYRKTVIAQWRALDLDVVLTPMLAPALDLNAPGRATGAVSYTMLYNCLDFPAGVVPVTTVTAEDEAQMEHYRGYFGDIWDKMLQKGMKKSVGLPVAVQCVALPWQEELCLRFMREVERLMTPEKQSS
The data set is described as follows: FAAH inhibition assay, substrate OMP. In kind it is biochemical. A digest of the protocol:
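FAAH activity was followed fluorimetrically (excitation 303 nm, emission 394 nm) at 37 °C using N-(6-methoxypyridin-3-yl)octanamide (OMP) at a final concentration of 50 μM. The reaction buffer was 0.1 M sodium phosphate, pH 8, containing 0.1 mg/mL BSA. Each experiment was run in triplicate, and values are given as average ± SD.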

For data set [2], the target named is T2, Human sEH (Homo sapiens, UniProt P34913).
T2 sequence (P34913 1-555): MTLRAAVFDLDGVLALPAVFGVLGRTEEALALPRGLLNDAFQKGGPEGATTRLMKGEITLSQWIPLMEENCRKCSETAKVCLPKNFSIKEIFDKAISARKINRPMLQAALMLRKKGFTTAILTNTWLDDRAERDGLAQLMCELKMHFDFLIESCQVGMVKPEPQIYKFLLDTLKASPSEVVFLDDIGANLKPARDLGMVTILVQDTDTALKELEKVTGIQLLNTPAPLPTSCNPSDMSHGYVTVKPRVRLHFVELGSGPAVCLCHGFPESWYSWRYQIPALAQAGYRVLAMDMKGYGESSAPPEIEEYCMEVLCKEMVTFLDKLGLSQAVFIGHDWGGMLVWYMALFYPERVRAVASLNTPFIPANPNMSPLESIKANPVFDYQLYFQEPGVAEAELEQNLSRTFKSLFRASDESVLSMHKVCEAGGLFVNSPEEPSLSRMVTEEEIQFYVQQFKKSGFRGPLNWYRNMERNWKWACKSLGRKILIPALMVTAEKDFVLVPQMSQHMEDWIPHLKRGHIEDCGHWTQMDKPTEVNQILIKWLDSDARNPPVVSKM
Briefly: human sEH inhibition assay, fluorescent substrate CMNPC. In kind it is biochemical.

A short description of data set [3]: human liver microsomal metabolic stability. In kind it is in vitro ADME. The conditions noted are these: both, human liver microsomes.
Data set [4] can be described thus: rat liver microsomal metabolic stability. The class given is in vitro ADME. The conditions noted are these: for half-life / microsomal CLint: both, rat, rat liver microsomes; for microsomal CLint: app (rat liver microsomes).
Data set [5] concerns the target T3, rat sEH enzyme (Rattus norvegicus, UniProt P80299).
T3 sequence (P80299 1-554): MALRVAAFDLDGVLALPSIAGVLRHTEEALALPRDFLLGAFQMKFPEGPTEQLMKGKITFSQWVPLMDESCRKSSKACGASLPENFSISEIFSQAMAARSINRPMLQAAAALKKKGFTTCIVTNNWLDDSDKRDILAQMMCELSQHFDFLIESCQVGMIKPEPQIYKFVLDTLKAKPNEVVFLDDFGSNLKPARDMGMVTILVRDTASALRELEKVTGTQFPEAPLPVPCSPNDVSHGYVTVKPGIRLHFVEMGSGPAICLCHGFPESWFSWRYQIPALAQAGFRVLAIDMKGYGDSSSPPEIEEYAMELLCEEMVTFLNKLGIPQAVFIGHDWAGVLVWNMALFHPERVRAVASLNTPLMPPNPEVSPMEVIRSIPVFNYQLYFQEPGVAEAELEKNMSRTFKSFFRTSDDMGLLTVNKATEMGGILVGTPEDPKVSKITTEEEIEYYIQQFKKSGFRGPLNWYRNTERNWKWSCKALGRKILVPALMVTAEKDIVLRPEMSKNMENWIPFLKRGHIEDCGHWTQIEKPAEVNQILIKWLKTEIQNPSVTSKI
The data set is described as follows: rat sEH inhibition assay. In kind it is biochemical.

The conditions of data set [6]: cited from earlier work.
The mark [7] stands for this setting: apparent intrinsic clearance, CLint = k/P.

Usually IC50 stands for the concentration that inhibits the measured activity by half. Usually half-life stands for the time needed for the level to fall by half in the phase considered. Read a high half-life as slow loss. As usually defined, the microsomal CLint is the capacity of the preparation to metabolise the compound, expressed as a volume cleared per time. Take `[2H]c1c([2H])c(S(=O)(=O)N2CCC(C(=O)Nc3ccc4cc(C(=O)O)ccc4c3)CC2)c(C([2H])([2H])[2H])c([2H])c1C([2H])([2H])[2H]` [Compound 3i, 6-(1-((2,4-bis(methyl-d3)phenyl-3,5,6-d3)sulfonyl)piperidine-4-carboxamido)-2-naphthoic acid]: the IC50 amounted to 8800 nM in data set [1] and 106 nM in data set [2]. The half-life is over 4 h in data set [3] and over 1 h in data set [4]. Moreover, the microsomal CLint in data set [3] is under 5.8 µL/min/mg; in data set [4] (setting [7]), about 20 µL/min/mg. For the same compound, the “CLint, app (rat liver microsomes)” value in data set [4] (setting [7]) was under 23.1 µL/min/mg.

As to `Cc1ccc(S(=O)(=O)N2CCC(C(=O)Nc3ccc4cc(C(=O)O)ccc4c3)CC2)c(C)c1` [Compound 3, 6-(1-((2,4-dimethylphenyl)sulfonyl)piperidine-4-carboxamido)-2-naphthoic acid], the IC50 was found to be 141 ± 20 nM in data set [5], 23000 nM in data set [1] and 85 nM in data set [2]. Besides, in data set [6], the “CLint, app (human liver microsomes), previously published value in parenthesis” value was 6.3 µL/min/mg. In addition, the half-life in data set [3] is 3.1 h; in data set [4] it was 0.433 h. For the same compound, the microsomal CLint in data set [3] is 7.5 µL/min/mg; in data set [4] (setting [7]), 53.3 µL/min/mg.

The record behind these values is publication PMC5970965 (Prostaglandins & other lipid mediators, 2018).
